From PubChem BioAssay
UBC13 inh: human UBC13 polyubiquitination inhibition. P61088. UBC13 polyubiquitin chain formation, TR-FRET. inhibition, % at 20 µM. actives 0.47% (n = 330,000). AID 485273; in the data active = inhibition above about 45%, passing the limit was not always enough
ANO1 activ: mouse TMEM16A channel activation, primary screen; Q8BHY3; HEK293 TMEM16A/YFP-H148Q/I152L, iodide quench fluorescence; stronger effect = lower value; B-score at 10 µM; actives 0.3% (n = 340,000); AID 623877;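 active = fluorescence-ratio B-score plate-corrected deviation score at least 3 library SD below zero, with starting fluorescence score within 5 deviations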;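 note: channel opened by trigger with iodide after compound preincubation; score built on the fluorescence ratio of max minus min over baseline; more negative score means more quench and so TMEM16A activation or potentiation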
TMEM16A inh: mouse TMEM16A channel inhibition, primary screen; actives 1.2% (n = 310,000); AID 588511; Q8BHY3; normalized B-score (activity score, 25-100; higher = stronger inhibition) at 10 µM; HEK293 TMEM16A/YFP iodide influx fluorescence, ionomycin;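 active = ratio plate-corrected score three or more library SD toward inhibition, starting fluorescence score within five deviations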;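 note: score derived from kinetic fluorescence span divided by baseline fluorescence per well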
DNA FID counter: fluorescent intercalator displacement, NS3 helicase counter-screen; inhibition, % at 7.9 µM; AID 1845; actives 0.17% (n = 290,000); DNA fluorescent intercalator displacement, fluorescence; in the data active = inhibition above about 37%;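 note: 0% = vehicle and 100% = reference compound; higher means more ethidium bromide displaced from hairpin DNA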
Apaf1 inhib: blocks human Apaf-1 apoptosome activity. reconstituted apoptosome caspase-3 activity, DEVD-Rh110 fluorescence. inhibition, % at 20 µM. actives 0.71% (n = 330,000); active = inhibition of at least 40% at 20 µM;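 note: plate controls were DMSO wells for no effect and DEVD-CHO caspase inhibitor wells for full effect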
Target sequence (O14727 whole entry, looked up): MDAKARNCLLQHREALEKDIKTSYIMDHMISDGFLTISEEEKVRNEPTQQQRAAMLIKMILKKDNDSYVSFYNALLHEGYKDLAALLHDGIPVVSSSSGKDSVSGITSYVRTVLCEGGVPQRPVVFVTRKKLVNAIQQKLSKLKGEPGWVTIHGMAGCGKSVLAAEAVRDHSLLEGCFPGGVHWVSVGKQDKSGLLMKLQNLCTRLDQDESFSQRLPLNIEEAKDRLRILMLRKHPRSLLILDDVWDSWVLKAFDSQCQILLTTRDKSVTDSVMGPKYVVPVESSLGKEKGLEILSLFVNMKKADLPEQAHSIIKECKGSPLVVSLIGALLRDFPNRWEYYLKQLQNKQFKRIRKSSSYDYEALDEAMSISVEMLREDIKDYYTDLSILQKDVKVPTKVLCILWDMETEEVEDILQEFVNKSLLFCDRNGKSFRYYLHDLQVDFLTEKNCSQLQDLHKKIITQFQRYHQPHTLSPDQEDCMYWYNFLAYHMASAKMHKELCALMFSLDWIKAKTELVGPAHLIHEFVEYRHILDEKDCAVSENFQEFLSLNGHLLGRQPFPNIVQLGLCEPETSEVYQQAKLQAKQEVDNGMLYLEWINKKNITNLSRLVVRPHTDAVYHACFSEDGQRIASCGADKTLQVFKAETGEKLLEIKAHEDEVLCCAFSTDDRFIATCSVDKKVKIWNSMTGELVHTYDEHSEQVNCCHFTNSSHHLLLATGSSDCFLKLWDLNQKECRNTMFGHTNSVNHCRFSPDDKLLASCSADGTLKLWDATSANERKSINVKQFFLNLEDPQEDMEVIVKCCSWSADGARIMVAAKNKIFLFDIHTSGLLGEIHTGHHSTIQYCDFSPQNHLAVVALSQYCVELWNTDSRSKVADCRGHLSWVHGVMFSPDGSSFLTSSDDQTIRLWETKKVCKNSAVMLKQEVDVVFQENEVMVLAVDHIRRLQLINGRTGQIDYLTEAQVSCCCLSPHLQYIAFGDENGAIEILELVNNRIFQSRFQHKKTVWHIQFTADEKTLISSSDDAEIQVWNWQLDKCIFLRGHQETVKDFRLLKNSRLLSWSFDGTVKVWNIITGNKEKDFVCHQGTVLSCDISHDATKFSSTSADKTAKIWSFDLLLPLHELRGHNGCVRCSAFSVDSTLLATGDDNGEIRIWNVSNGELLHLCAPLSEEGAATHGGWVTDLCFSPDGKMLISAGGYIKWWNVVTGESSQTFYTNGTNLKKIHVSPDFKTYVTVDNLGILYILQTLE
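Assay system: Apoptosome proteins | Medium: pH 7.5 Hepes buffer with CHAPS, BSA, DTT | Also added: Cytochrome c and DEVD-Rh110 substrate | Times: 30 min plus 50 min, RT | Detection: Rhodamine 110 fluorescence at Ex 480/Em 540 nm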
TMEM16A reconf: re-confirmation of mouse TMEM16A chloride channel inhibitors. shares compounds with TMEM16A inh. HEK293 TMEM16A/YFP-H148Q, iodide quench fluorescence; ionomycin added to raise cell calcium. inhibition, % at 10 µM. actives 39% (n = 2,300);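 active = mean duplicate percent inhibition, scaled so buffer wells are 0 and the reference blocker 100, over three buffer SD above buffer mean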
TMEM16A Ca cntr: counter-screen for TMEM16A inhibitors: effect on calcium mobilization; shares compounds with TMEM16A inh; TMEM16A/YFP HEK293, Fluo4 calcium mobilization; calcium response (% of ionomycin), % at 10 µM; actives 2% (n = 2,300); AID 652231;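 active = duplicate-averaged calcium signal over 20% of the ionomycin maximum, relative to buffer baseline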;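 note: each well's signal is peak minus trough fluorescence divided by its pre-addition baseline; 0% = buffer wells and 100% = ionomycin wells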
Parental YFP cnt: counter-screen for TMEM16A inhibitors: effect in parental YFP-HEK293 cells | 2,300 tested, under 10 active | YFP ratio F(max-min)/F0 at 10 µM | iodide YFP quench, ionomycin | shares compounds with TMEM16A inh | AID 652233;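 active = yellow fluorescent protein signal ratio exceeding the buffer control mean by over 5 SD of those controls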;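 note: ratio is mean of duplicate wells from kinetic YFP trace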
ClC-1 inh: blocks the rat ClC-1 voltage-dependent chloride channel; AID 652236; 2,300 tested, under 10 active; CHO ClC-1-YFP, iodide influx fluorescence quench; iodide control reads 0, buffer control 100; shares compounds with TMEM16A inh; ratio percent, % at 10 µM;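 active = duplicate-mean ratio percent above the mean of iodide-only control wells, which defines zero, plus 5 of their SD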;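 note: higher percent means stronger block of ClC-1 iodide influx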
Numbers without * were called inactive; i = inactive; . = no result given. A selection: hits, their analogues and other compounds. The true share with any hit is near 2.4%.

SMILES | UBC13 inh | ANO1 activ | TMEM16A inh | DNA FID counter | Apaf1 inhib | TMEM16A reconf | TMEM16A Ca cntr | Parental YFP cnt | ClC-1 inh
COc1ccc(OCC(=O)Nc2c(C(=O)N3CCN(C)CC3)oc3ccccc23)cc1 | 5 | i | i | 8 | 10 | . | . | . | .
S=C(NCC1CCCCC1)Nc1ccc(Oc2ccccc2)cc1 | 5 | i | 100* | -10 | 16 | 20%* | i | -1.3 | -20
COc1cc2[nH]c3c(Cl)ncnc3c2cc1OC | 27 | i | i | 2 | 9 | . | . | . | .
CC(C)(C)OC(=O)N1CCN(c2ccc(CNC(=O)c3ccc(Cl)cc3)cc2)CC1 | 11 | i | 100* | -34 | 21 | 22%* | i | -1.1 | -12
COc1ccc(COc2ccsc2C(=O)Nc2ccc(Cl)cc2)cc1 | 12 | i | i | -2 | 3 | . | . | . | .
COc1ccc(CNc2nc(-c3ccccc3)nc3ccccc23)cc1OC | 13 | i | i | -7 | 10 | . | . | . | .
COCCCNC(=S)N1CCN(c2nc(-c3ccccc3)cs2)CC1 | -4 | i | 25* | -27 | 11 | i | i | -0.83 | -10
CC(Sc1ncnc2sc(-c3ccccc3)cc12)C(=O)N1CCNC1=O (stereo not drawn) | 8 | i | . | . | 5 | . | . | . | .
Clc1ccc(-c2cc(CSc3ccccc3)on2)cc1 | 5 | i | i | 1 | 1 | . | . | . | .
Cn1c(=O)cc(SCC(=O)NCc2ccc(F)cc2)c2ccccc21 | 14 | i | i | -15 | -5 | . | . | . | .
COC(=O)CCC(NS(=O)(=O)OCC(Cl)(Cl)Cl)c1ccccc1 (stereo not drawn) | -3 | i | i | -13 | 8 | . | . | . | .
CC(C)c1ccc(NC2CCCN(C(=O)c3n[nH]c4c3CCC4)C2)cc1 (stereo not drawn) | 4 | i | 25* | -33 | 12 | 20%* | i | -1.1 | -16
COc1cc2c(C(=O)N3CCN(c4ccccc4)CC3)c(C)oc2cc1Br | -1 | i | i | -4 | 32 | i | i | -1.2 | -4
O=C(c1ccco1)N1CCN(C2CC(=O)N(c3ccc(F)c(Cl)c3)C2=O)CC1 (stereo not drawn) | -9 | i | i | -16 | 8 | . | . | . | .
CN(Cc1ccco1)S(=O)(=O)c1nnc(NC(=O)c2cccc(Cl)c2)s1 | -13 | i | 25* | -16 | -3 | 26%* | i | -0.79 | -14
COc1cc(C(=O)NC23CC4CC(CC(C4)C2)C3)cc(OC)c1OC | -4 | i | i | -37 | 6 | . | . | . | .
CCc1ccc(CN(C)C(=O)c2cc(COc3cccc4cnccc34)on2)cc1 | 6 | i | 100* | -39 | 26 | 22%* | i | -1.3 | -22
O=C(Oc1ccccc1)c1ccccc1OS(=O)(=O)c1ccccc1 | 4 | i | 100* | -12 | 9 | i | i | -1.4 | -2
COc1ccc(Cl)cc1-n1c(=S)sc2c(=O)[nH]c(SCC(=O)C(C)(C)C)nc21 | -22 | i | 100* | -23 | 18 | 28%* | i | -1.1 | -30
FC(F)(F)c1nc(N2CCCC2)ncc1-c1nnnn1-c1ccc(Cl)cc1 | 2 | i | 25* | -31 | 17 | i | i | -1.1 | -20
NC(=O)[C@@H]1CCCN1Cc1nc(Cc2ccccc2Cl)no1 | -4 | i | i | -2 | -8 | . | . | . | .
CCCn1c(=O)c(C(=O)NNC(=O)c2ccccc2Cl)c(O)c2ccccc21 | -4 | -4.6* | 100* | -31 | 3 | i | i | -0.95 | -14
COc1cc(NC(=O)c2ccc(Cl)cc2Cl)ccc1NC(=O)c1cccs1 | 4 | i | i | -2 | 1 | . | . | . | .
